Only some compounds are listed: those with a hit (about 0.55% of all), similar ones and a draw of the others.
HSV replic up – enhancers of HSV replication in host cells, fold increase, host cell viability; HSV replication augmentation in cells; maximum fold increase; 0.005% of 220,000 active; in the data active means maximum fold increase above about 1.5; tested in PC3 cells
ABCG2 inh – ABCG2 efflux pump inhibitors, primary screen, multiplex with ABCB1, IgMXP3 cells, flow cytometry; Broad substrate specificity ATP-binding cassette transporter ABCG2 (Homo sapiens), Q9UNQ0; JC-1 efflux; inhibition, % at 6.6 µM; 0.1% of 190,000 active;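 active means inhibition above 80%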;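 further: 0% = DMSO and 100% = nicardipine control wells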
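Read-out basis: Efflux inhibition in percent versus controls | Test system: ABCG2 IgMXP3 and barcoded ABCB1 CCRF-Adr cell mix | Quantity: 3 million cells/mL in well | Schedule: 10 min at 25 °C | Control set: Nicardipine as high control, DMSO as low control | Reagent: JC-1 as fluorescent efflux pump substrate | Signal: Flow cytometry of retained JC-1 fluorescence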
ABCB1 inh – ABCB1 efflux pump inhibitors, primary screen, cell-based, multiplex, flow cytometry, ABCG2 counter-screen. 0.067% of 190,000 active. CCRF-Adr cells, JC-1 efflux. inhibition, % at 6.6 µM; in the data active means inhibition above about 40%;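 further: 0% = vehicle and 100% = reference inhibitor; higher value means more JC-1 retained so stronger ABCB1 efflux block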
ABCB6 inh MLPCN – ABCB6 transporter inhibitors, primary screen, K562-ABCB6 cells, flow cytometry, MLPCN library; fluorescence ratio to DMSO, % at 10 µM; AID 602162, 2011; K562-ABCB6 porphyrin accumulation, 1 h; stronger effect = lower value; ATP-binding cassette sub-family B member 6 (Homo sapiens), Q9NP58; 0.19% of 360,000 active;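 active means fluorescence ratio to DMSO below 75%, the collection mean minus 3 SD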;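 further: signal is porphyrin accumulated inside mitochondria; 100% equals median channel fluorescence of DMSO control wells; lower ratio means ABCB6 inhibition with less porphyrin fluorescence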
Target sequence (Q9NP58 whole entry, looked up): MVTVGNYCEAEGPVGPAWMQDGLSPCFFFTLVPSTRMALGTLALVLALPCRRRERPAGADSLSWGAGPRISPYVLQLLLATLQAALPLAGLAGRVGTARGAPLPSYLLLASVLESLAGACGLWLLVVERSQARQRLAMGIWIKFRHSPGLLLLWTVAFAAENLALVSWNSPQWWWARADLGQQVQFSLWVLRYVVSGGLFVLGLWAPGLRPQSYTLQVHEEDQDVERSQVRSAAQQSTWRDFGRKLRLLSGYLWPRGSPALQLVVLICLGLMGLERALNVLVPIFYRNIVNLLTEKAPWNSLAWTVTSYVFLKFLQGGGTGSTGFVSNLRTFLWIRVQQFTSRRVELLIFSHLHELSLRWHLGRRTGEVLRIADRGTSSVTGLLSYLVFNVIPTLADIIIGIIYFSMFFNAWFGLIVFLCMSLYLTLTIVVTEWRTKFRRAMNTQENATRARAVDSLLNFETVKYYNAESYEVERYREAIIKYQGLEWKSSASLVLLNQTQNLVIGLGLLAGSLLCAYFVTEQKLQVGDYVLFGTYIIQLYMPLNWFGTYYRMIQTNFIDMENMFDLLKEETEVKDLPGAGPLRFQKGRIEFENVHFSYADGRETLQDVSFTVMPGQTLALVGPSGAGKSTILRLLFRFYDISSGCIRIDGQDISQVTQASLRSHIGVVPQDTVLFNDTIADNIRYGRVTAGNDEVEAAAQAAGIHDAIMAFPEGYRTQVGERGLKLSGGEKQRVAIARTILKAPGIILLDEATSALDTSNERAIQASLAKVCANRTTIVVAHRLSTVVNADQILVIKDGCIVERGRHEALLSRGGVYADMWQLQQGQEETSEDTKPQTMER
Rad51 HR inh – human RAD51 strand exchange inhibitors, primary screen, biochemical, fluorescence; hRad51 DNA strand exchange, fluorescence dequenching; inhibition, % at 10 µM; 0.085% of 200,000 active; AID 1385, 2008;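 active means inhibition above 40% at the single screening dose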;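 further: 0% = DMSO control wells and 100% = blanks with heterologous ssDNA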
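Test system: preformed human Rad51 ssDNA filaments. Compound dosing: single dose, 10 µM final compound. Incubation: filaments 15 min 37 °C, then compound 30 min. Technique: FRET fluorescence dequenching, excitation 485 nm, emission 520 nm. Read-out basis: percent inhibition from fluorescence, normalised to plate control and blank means. Benchmarks: plate controls and plate blanks.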
p97 ATPase inh – inhibitors of human p97 ATPase, primary screen, biochemical; inhibition, % at 8 µM; 0.42% of 220,000 active; Transitional endoplasmic reticulum ATPase (Homo sapiens), P55072; recombinant p97 ATPase, Kinase-Glo ATP luminescence, 3 h; AID 1481, 2009; in the data active means inhibition above about 15%;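 further: 0% = DMSO vehicle and 100% = wells lacking enzyme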
ABCB1 single pt – ABCB1 efflux pump inhibitors, confirmation, cell-based, single point, ABCG2 counter-screen; CCRF-Adr cells, JC-1 efflux, flow cytometry; 7% of 270 active; AID 1451, 2008; inhibition, % at 6.6 µM; shares compounds with ABCG2 inh;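 active means inhibition of pump activity above 50%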;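 further: 0% = DMSO and 100% = nicardipine full pump inhibition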
ABCG2 single pt – ABCG2 efflux pump inhibitors, confirmation, single point, IgMXP3 cells, ABCB1 counter-screen paired. shares compounds with ABCG2 inh. JC-1 efflux, flow cytometry. inhibition, % at 6.6 µM. 6% of 270 active. AID 1453, 2008;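 active means inhibition above 50%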;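 further: 0% = DMSO wells and 100% = nicardipine pump inhibitor wells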
IgMXP3 fluor – compound autofluorescence in ABCG2-expressing IgMXP3 cells, confirmation, artefact control for ABC transporter inhibitor project, cell-based, 488/530 nm, flow cytometry | shares compounds with ABCG2 inh | compound autofluorescence 488/530 nm; stronger effect = higher value | fluorescence at 6.6 µM | 30% of 270 active;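 active means fluorescence in ABCG2-expressing cells above the plate's control-well mean plus 3 SD, cut at about 15 in these data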;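 further: median cell fluorescence with compound minus that of DMSO-treated control cells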
CCRF-Adr fluor – compound autofluorescence in ABCB1-expressing CCRF-Adr cells, confirmation, artefact control for ABC transporter inhibitor project, cell-based, 488/530 nm, flow cytometry; shares compounds with ABCG2 inh; compound autofluorescence 488/530 nm; stronger effect = higher value; fluorescence at 6.6 µM; 30% of 270 active; AID 1483, 2009;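 active means fluorescence beyond the plate control mean plus 3 SD, with a fluorescence-to-maximum score over 2, cut at about 25 in these data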
p97 confirm – p97 ATPase inhibitors, retest, confirmation, biochemical; shares compounds with p97 ATPase inh; recombinant p97 ATPase, Kinase-Glo ATP luminescence; inhibition, % at 8 µM; 44% of 760 active; AID 1517, 2009;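 active means percent inhibition of p97 ATPase above a set limit, the primary screen's mean plus 3 SD, cut at about 15% in these data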;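 further: 0% = DMSO wells and 100% = wells lacking p97 protein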
An asterisk follows results filed as active.

CCOC(=O)N1CCN(/C=C(\C#N)c2nc3ccccc3s2)CC1 was read as HSV replic up inactive, ABCG2 inh 87.0*, ABCB1 inh 64.0*, ABCB6 inh MLPCN 121.0, Rad51 HR inh -211.1, p97 ATPase inh -0.3, ABCB1 single pt 1.4, ABCG2 single pt 17.0, IgMXP3 fluor -0.99 and CCRF-Adr fluor 15.1.
For CCCS(=O)(=O)NC(=O)C1(C)CCN(C(=O)c2ccc(OC)cc2)C1 (centres undefined) the results were ABCB6 inh MLPCN 94.0.
For O=c1[nH]c(/C(Cl)=C/c2cc(Cl)ccc2O)nc2cc(Cl)ccc12 the results were HSV replic up inactive, ABCG2 inh -8.6, ABCB1 inh -0.5, ABCB6 inh MLPCN 102.0, Rad51 HR inh -1.4, p97 ATPase inh 29.3* and p97 confirm 42.0*.
Screening CCCCn1nnnc1C(c1cc2ccccc2o1)N1CCN(c2ncccc2C#N)CC1 (centres undefined) returned ABCB6 inh MLPCN 101.0.
Screening COc1ccc(S(=O)(=O)N(C)C[C@@H]2Oc3cc(Br)ccc3S(=O)(=O)N([C@H](C)CO)C[C@@H]2C)cc1 returned ABCB6 inh MLPCN 98.0.
Screening N#Cc1c(-c2ccccc2)c(-c2ccccc2)nn(CC(=O)NNC(=O)Nc2ccc(Cl)cc2)c1=O returned HSV replic up inactive, ABCB6 inh MLPCN 101.0, Rad51 HR inh 21.3, p97 ATPase inh 31.4* and p97 confirm 26.8*.
Screening Cc1cccn2c(NC(=O)c3ccccc3F)c(-c3ccccc3)nc12 returned ABCB6 inh MLPCN 108.0.
`O=C(Nc1cccc(Cl)c1)Nc1ccc2c(c1)OCO2` gave HSV replic up inactive, ABCG2 inh 74.0, ABCB1 inh 0.9, ABCB6 inh MLPCN 92.0, Rad51 HR inh -0.6, p97 ATPase inh 1.6, ABCB1 single pt 10.5, ABCG2 single pt 18.0, IgMXP3 fluor 8.66 and CCRF-Adr fluor 11.5.
`N#CC1=C(N)NC(=S)C(C(N)=O)C1c1ccccc1F` (centres undefined) gave HSV replic up inactive, ABCB6 inh MLPCN 99.0, Rad51 HR inh -4.3, p97 ATPase inh 15.7* and p97 confirm 6.2.
Screening CC(C)c1ccc(O)c(=O)cc1 returned ABCB6 inh MLPCN 101.0.
`CC(C)N(C(=O)Nc1ccc2nsnc2c1)C(C)C` gave HSV replic up inactive, ABCG2 inh 0.9, ABCB1 inh 0.1, Rad51 HR inh 8.3, p97 ATPase inh 42.0* and p97 confirm 16.6*.
Cc1ccc(C(=O)c2ccc(C)cc2)cc1 was read as HSV replic up inactive, ABCG2 inh 6.6, ABCB1 inh 1.9, ABCB6 inh MLPCN 98.0, Rad51 HR inh -3.2 and p97 ATPase inh -0.5.
`CN1C(=O)S/C(=C\c2ccccc2OCc2ccc(C(=O)O)cc2)C1=O` gave HSV replic up inactive, ABCG2 inh 30.3, ABCB1 inh 0.9, ABCB6 inh MLPCN 97.0, Rad51 HR inh -3.1 and p97 ATPase inh -4.6.
Screening O=C(COC(=O)c1ccc2c(c1Cl)C(=O)c1ccccc1C2=O)NC1CC1 returned HSV replic up inactive, ABCG2 inh 0.6, ABCB1 inh 0.3, ABCB6 inh MLPCN 108.0, Rad51 HR inh 7.3, p97 ATPase inh 24.8* and p97 confirm 21.6*.
For C[C@H](CO)N1C[C@H](C)[C@@H](CN(C)Cc2ccc(C(=O)O)cc2)Oc2ncc(Br)cc2C1=O the results were ABCB6 inh MLPCN 102.0.
`CC(C)c1nnc(NC(=O)C2CCCCC2)s1` gave HSV replic up inactive, ABCG2 inh -0.1, ABCB1 inh -0.1, ABCB6 inh MLPCN 96.0, Rad51 HR inh -2.6, p97 ATPase inh 15.8* and p97 confirm 2.2.
For Cc1cc2nc(-c3ccc(C#N)cc3)c(Cc3ccsc3)n2c(C)c1Br the results were ABCB6 inh MLPCN 116.0.
Screening Cc1ccc(S(=O)(=O)N(C)C[C@H]2Oc3ncc(-c4ccccc4)cc3C(=O)N([C@@H](C)CO)C[C@@H]2C)cc1 returned ABCB6 inh MLPCN 100.0.
CC(C(=O)c1ccc(-c2ccccc2)cc1)[n+]1cccc(NC(=O)c2ccccc2)c1 (centres undefined) was read as HSV replic up inactive, ABCB6 inh MLPCN 96.0, Rad51 HR inh 26.2, p97 ATPase inh 19.5* and p97 confirm 17.6*.
O=C(NN1C(=O)/C(=C/C=C/c2ccco2)SC1=S)c1ccncc1 was read as HSV replic up inactive, ABCB6 inh MLPCN 103.0, p97 ATPase inh 40.4* and p97 confirm 10.7.
`S=C(Nc1ccc2nsnc2c1)NC1CCCCC1` gave HSV replic up inactive, ABCG2 inh -0.2, ABCB1 inh -0.5, ABCB6 inh MLPCN 97.0, Rad51 HR inh -27.4, p97 ATPase inh 15.2* and p97 confirm 6.4.

Bioassay records deposited in PubChem by several laboratories.
